ChEMBL document CHEMBL3425440, “ent-Kaurane Diterpenoids from Chinese Liverworts and Their Antitumor Activities through Michael Addition As Detected in Situ by a Fluorescence Probe” (J Med Chem, 2015)

Experiments:
[1] = Cytotoxicity against human RWPE1 cells assessed as cell viability after 24 hrs by MTT assay; assay type: cell-based; conditions: RWPE-1, 24 h
Procedure, shortened: (§1)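 Cells grown to about 50−70% confluence at 37 °C, 5% CO2, then exposed to compounds 24 h (DMSO vehicle control, cisplatin positive control). MTT (5 mg/mL stock) added for 4 h, formazan dissolved in DMSO, absorbance read at 570 nm. IC50 derived from percent viability; at least three independent experiments, mean ± SD.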

[2] = tested on: LNCaP; assay: Cytotoxicity against human LNCAP cells assessed as cell viability after 24 hrs by MTT assay; assay type: functional, cell-based; procedure, shortened: as §1
[3] = tested on: K562; assay: Cytotoxicity against human K562 cells assessed as cell viability after 24 hrs by MTT assay; assay type: functional, cell-based; conditions: K562, 24 h; procedure, shortened: as §1
[4] = Cytotoxicity against human SH-SY5Y cells assessed as cell viability after 24 hrs by MTT assay; assay type: functional, cell-based; procedure, shortened: as §1
[5] = tested on: LoVo; assay: Cytotoxicity against human LoVo cells assessed as cell viability after 24 hrs by MTT assay; assay type: functional, cell-based; procedure, shortened: as §1
[6] = tested on: MDA-MB-231; assay: Cytotoxicity against human MDA-MB-231 cells assessed as cell viability after 24 hrs by MTT assay; assay type: functional, cell-based; conditions: MDA-MB-231, 24 h; procedure, shortened: as §1
[7] = tested on: DU-145; assay: Cytotoxicity against human DU145 cells assessed as cell viability after 24 hrs by MTT assay; assay type: functional, cell-based; conditions: DU-145, 24 h; procedure, shortened: as §1
[8] = Cytotoxicity against human SKOV3 cells assessed as cell viability after 24 hrs by MTT assay; assay type: functional, cell-based; conditions: SK-OV-3, 24 h; procedure, shortened: as §1
[9] = Cytotoxicity against human HL60 cells assessed as cell viability after 24 hrs by MTT assay; assay type: functional, cell-based; conditions: HL-60, 24 h; procedure, shortened: as §1
[10] = tested on: NCI-H1299; assay: Cytotoxicity against human NCI-H1299 cells assessed as cell viability after 24 hrs by MTT assay; assay type: functional, cell-based; conditions: NCI-H1299, 24 h; procedure, shortened: as §1
[11] = Cytotoxicity against human T24 cells assessed as cell viability after 24 hrs by MTT assay; assay type: functional, cell-based; conditions: T-24, 24 h; procedure, shortened: as §1
[12] = Cytotoxicity against human A172 cells assessed as cell viability after 24 hrs by MTT assay; assay type: functional, cell-based; conditions: A 172, 24 h; procedure, shortened: as §1
[13] = Cytotoxicity against human Saos2 cells assessed as cell viability after 24 hrs by MTT assay; assay type: functional, cell-based; conditions: SAOS-2, 24 h; procedure, shortened: as §1
[14] = Cytotoxicity against human PC3 cells assessed as cell viability after 24 hrs by MTT assay; assay type: functional, cell-based; conditions: PC-3, 24 h; procedure, shortened: as §1

Measured: IC50

C=C1[C@@H]2CC[C@H]3[C@]4(C)CCC[C@](C)(C(=O)O)[C@H]4CC[C@]3(C2)[C@@H]1OC(C)=O
> 50 µM: [1] | [2] | [3] | [4] | [5] | [6] | [7] | [8] | [9] | [10] | [11] | [12] | [13] | [14]

C[C@@H]1C(=O)[C@H]2C[C@]1(O)CC1=C2[C@]2(C)CCCC(C)(C)[C@H]2CC1
> 50 µM: [1] | [2] | [3] | [4] | [5] | [6] | [7] | [8] | [9] | [10] | [11] | [12] | [13] | [14]

C[C@@H]1C(=O)[C@@]23CC[C@@H]4[C@@](C)(CO)CCC[C@@]4(C)C2=CC[C@]1(O)C3
> 50 µM: [1] | [2] | [3] | [4] | [5] | [6] | [7] | [8] | [9] | [10] | [11] | [12] | [13] | [14]

C=C1[C@@H]2CC[C@@H]3[C@@](CC[C@@H]4C(C)(C)CC[C@H](O)[C@]43C)(C2)[C@H]1O
> 50 µM: [1] | [2] | [3] | [4] | [5] | [6] | [7] | [8] | [9] | [10] | [11] | [12] | [13] | [14]

C[C@H]1C(=O)[C@@]23CC[C@@H]4C(C)(C)CCC[C@@]4(C)C2=CC[C@]1(O)C3
> 50 µM: [1] | [2] | [3] | [4] | [5] | [6] | [7] | [8] | [9] | [10] | [11] | [12] | [13] | [14]

C=C1C[C@]23C[C@H]1CC[C@H]2[C@@]1(C)[C@H](C[C@H]3O)C(C)(C)CC[C@@H]1O
> 50 µM: [1] | [2] | [3] | [4] | [5] | [6] | [7] | [8] | [9] | [10] | [11] | [12] | [13] | [14]
